ChEMBL document CHEMBL5661964, “Selective in vivo and in vitro effects of a small molecule inhibitor of cyclin-dependent kinase 4” (J Natl Cancer Inst, 2001)

How the values were obtained:
Type in all cases: functional
HCT-116 [1] = test: Induction of cell cycle arrest in human HCT-116 cells assessed as number of cells at S phase at 5 uM after 24 hrs in presence of 10% serum by flow cytometry analysis (reference value: 36.3%)
Summary of the method: (§1)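 HCT116 cells in McCoy's 5A were serum-starved 72 h in 0.1% serum, then released for 24 h into 10% serum with or without compound. They were fixed in 70% ethanol, RNase-treated (3 mg/mL, 30 min, 37 °C) and stained with 50 μg/mL propidium iodide. Flow cytometry on FL-2 area with doublet gating gave the percentages in sub-G1, G0/G1, S and G2/M.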

HCT-116 [2] = test: Induction of cell cycle arrest in human HCT-116 cells assessed as number of cells at SubG1 phase at 5 uM after 24 hrs in presence of 10% serum by flow cytometry analysis (reference value: 1.1%); summary of the method: as §1
HCT-116 [3] = test: Induction of cell cycle arrest in human HCT-116 cells assessed as number of cells at G2/M phase at 10 uM after 24 hrs in presence of 10% serum by flow cytometry analysis (reference value: 13.1%); summary of the method: as §1
MRC5 [4] = test: Induction of cell cycle arrest in human MRC5 cells assessed as number of cells at G0/G1 phase at 5 uM after 24 hrs in presence of 10% serum by flow cytometry analysis (reference value: 64.1%)
MRC5 [5] = test: Induction of cell cycle arrest in human MRC5 cells assessed as number of cells at S phase at 5 uM after 24 hrs in presence of 10% serum by flow cytometry analysis (reference value: 16.1%)
U2OS [6] = test: Induction of cell cycle arrest in human U2OS cells assessed as percentage of cells at G2/M phase, cells were released from mimosine block prior to compound addition at 5 uM after 38 hrs by flow cytometry analysis (reference value: 32.3%)
U2OS [7] = test: Induction of cell cycle arrest in human U2OS cells assessed as percentage of cells at G2/M phase, cells were released from mimosine block prior to compound addition at 10 uM after 38 hrs by flow cytometry analysis (reference value: 32.3%)
U2OS [8] = test: Induction of cell cycle arrest in human U2OS cells assessed as percentage of cells at SubG1 phase, cells were released from mimosine block prior to compound addition at 10 uM after 16 hrs by flow cytometry analysis (reference value: 2.2%)
U2OS [9] = test: Induction of apoptosis in human U2OS cells assessed as number of apoptotic cells at 10 uM after 48 hrs by TUNEL staining based fluorescence analysis (reference value: 0.61%)
NIH3T3 [10] = test: Induction of cell cycle arrest in mouse NIH3T3 cells expressing pRb-negative assessed as percentage of cells at S phase at 5 uM after 24 hrs by flow cytometry analysis (reference value: 20%)
Summary of the method: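 Congenic NIH3T3 line with homozygous Rb deletion, grown at 37 °C in 5% CO2 in high-glucose DMEM with 10% FCS. Asynchronous cells were seeded at 7.5 × 10^4 cells/mL, grown 24 h, then treated 24 h (compound added from 100× stocks in 10% DMSO). Cells were ethanol-fixed, treated with RNase and stained with propidium iodide; FL-2 area was measured with single-event gating. Run at least twice.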

NIH3T3 [11] = test: Induction of cell cycle arrest in mouse NIH3T3 cells expressing pRb-negative assessed as percentage of cells at G0/G1 phase at 10 uM after 24 hrs by flow cytometry analysis (reference value: 43.5%)
U2OS [12] = test: Induction of cell cycle arrest in human U2OS cells expressing pRb assessed as percentage of cells at S phase at 5 uM after 24 hrs by flow cytometry analysis (reference value: 19.9%)
U2OS [13] = test: Induction of cell cycle arrest in human U2OS cells expressing pRb negative assessed as percentage of cells at G0/G1 phase at 10 uM after 24 hrs by flow cytometry analysis (reference value: 42.5%)

## CCNc1cc(N[C@H]2CC[C@H](O)CC2)nc(Nc2ccc3c(ccn3Cc3ccccc3)c2)n1
HCT-116 [1]
  Activity: 20.7%
HCT-116 [2]
  Activity: 2.2%
HCT-116 [3]
  Activity: 13%
MRC5 [4]
  Activity: 81%
MRC5 [5]
  Activity: 7.1%
U2OS [6]
  Activity: 31.4%
U2OS [7]
  Activity: 13.9%
U2OS [8]
  Activity: 21.8%
U2OS [9]
  Activity: 83.44%
NIH3T3 [10]
  Activity: 9.1%
NIH3T3 [11]
  Activity: 48.7%
U2OS [12]
  Activity: 11%
U2OS [13]
  Activity: 42.8%
